Legend:
[1] = system: pVHL interaction with RIPK1; assay: pVHL-RIPK1 interaction in cells; assay type: cell-based; conditions: DFO 200 μM; co-immunoprecipitation
Procedure, shortened: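 RIPK1⁻/⁻ HT-29 cells were infected with expression vectors and treated with DFO 200 μM. Immunocomplexes were washed three times (20 mM Tris pH 8.0, 100 mM NaCl, 1 mM EDTA, 0.5% NP-40), resolved by SDS-PAGE and immunoblotted.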

[2] = system: RIPK1, RIPK3 and MLKL activation; assay: RIPK1, RIPK3 and MLKL activation by EGLN inhibitors; assay type: cell-based, mouse; conditions: MEFs; for hallmarks of RIPK1, RIPK3 and MLKL activation, inhibitor alone: immunoblotting; for concentration needed to activate RIPK1 and necroptosis: concentration series
[3] = system: Pro195 hydroxylation of RIPK1; assay: RIPK1 Pro195/Pro196 hydroxylation in cells; assay type: cell-based; conditions: high doses only
WT mice (liver) = assay: FG-4592 in vivo, WT mice: liver damage, RIPK1 activation, cell death, cytokines
HT-29 cells [4] = assay: RIPK1 activation and necroptosis by FG-4592, HT-29 cells; assay type: cell-based
MEFs [5] = assay: TSZ-induced cell death with FG-4592, MEFs; assay type: cell-based, mouse; conditions: FG-4592 200 μM; TNFα 10 ng/mL, SM164 50 nM, zVAD.fmk 20 μM; n = 3
Procedure, shortened: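 MEFs were given TNFα 10 ng/mL, SM164 50 nM and zVAD.fmk 20 μM, with or without test compound at 200 μM. Cell death was read by propidium iodide uptake: PI-positive and total cells were counted under an inverted fluorescence microscope. n = 3 biological independent samples, mean ± s.d., two-way ANOVA.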

[6] = system: WT and Ripk1 P196A/P196A mice; assay: FG-4592 in WT and Ripk1 P196A/P196A mice; assay type: in vivo; conditions: FG-4592 25 mg kg^−1 i.p., 7 days
MEFs [7] = assay: cell death with EGLN inhibitor, MEFs; assay type: cell-based, mouse
Procedure, shortened: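 MEFs in DMEM/10% FBS/1% penicillin-streptomycin were treated with graded test compound concentrations. Cell death was measured by propidium iodide uptake, counting PI-positive versus total cells by fluorescence microscopy (mean ± s.d., n = 3 biological samples). p-RIPK1-S166 and p-MLKL-S345 were immunoblotted across the concentration series after 48 h, and at 400 μM over a time course.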

Mlkl knockout cells = assay: FG-4592-induced cell death in WT and Mlkl knockout cells; assay type: cell-based; conditions: n = 3
[8] = system: proline hydroxylation of RIPK1 at Pro196; assay: RIPK1 Pro196 hydroxylation in mouse liver in vivo; conditions: WT mouse liver; i.p. 50 or 250 mg kg^−1 every 24 h for 2 d; n = 3
mutant RIPK1-P195A = assay: in vitro kinase assay, RIPK1-P195A; assay type: biochemical, human; conditions: 100 μM ATP, 30 °C, 30 min, p-RIPK1-S166 immunoblot
WT RIPK1 = assay: in vitro kinase assay, WT RIPK1; assay type: biochemical, human; conditions: 100 μM ATP, 30 °C, 30 min, p-RIPK1-S166 immunoblot
EGLN1 = assay: in vitro hydroxylation assay with recombinant EGLN1; assay type: biochemical; conditions: 37 °C, 1 h, pH 7.5, 50 μM EGLN1, 100 μM substrate; mass spectrometry
Vhl LKO mice (liver) = assay: Nec-1s in Vhl LKO mice; assay type: in vivo, mouse; conditions: Nec-1s in drinking water, 7 days; n = 6
[9] = system: human skin fibroblast cells; assay: hypoxia-induced cell death, human skin fibroblasts; assay type: cell-based; conditions: 1% O2, 48 h; primary fibroblasts; propidium iodide uptake; n = 3
Procedure, shortened: (§1)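 Jurkat, THP-1 and primary fibroblasts were exposed to 1% O2 for 48 h. Cell death was measured by propidium iodide uptake, counting PI-positive and total cells under an inverted fluorescence microscope. Values are mean ± s.d., n = 3 biological samples, compared by unpaired two-tailed t-test.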

THP-1 cells = assay: hypoxia-induced cell death, THP-1; assay type: cell-based; conditions: 1% O2, 48 h; propidium iodide uptake; n = 3
Procedure, shortened: as §1

Vhl knockout MEFs = assay: hypoxia-induced necroptosis in Vhl-deleted MEFs; assay type: cell-based, mouse; conditions: 1% O2; Nec-1s printed as 25 M; propidium iodide uptake; n = 3
primary Ripk1 P196A MEFs = assay: TSZ or TNFα/SM-164-induced cell death and p-RIPK1-S166 in Ripk1 P196A MEFs; assay type: cell-based, mouse; conditions: Nec-1s 20 μM, n = 3
[10] = system: human RIPK1 and RIPK1-P195A mutant; assay: p-RIPK1-S166 in 293T cells overexpressing WT or P195A RIPK1; assay type: cell-based; conditions: overexpressed RIPK1, 10 μM Nec-1s, n = 3
HT-29 cells [11] = assay: hypoxia-induced cell death, HT-29; assay type: cell-based; conditions: 1% O2; Nec-1s 25 μM; propidium iodide uptake; n = 3
Procedure, shortened: (§2)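 HT-29 and L929 cells were held at 1% O2 with or without 25 μM Nec-1s; L929 were kept in DMEM with 10% FBS and 1% penicillin/streptomycin. Cell death was measured by propidium iodide uptake, counting PI-positive and total cells under an inverted fluorescence microscope. Values are mean ± s.d., n = 3 biological samples.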

L929 cells = assay: hypoxia-induced cell death, L929; assay type: cell-based; conditions: 1% O2; Nec-1s 25 μM; propidium iodide uptake; n = 3
Procedure, shortened: as §2

786-O cells = assay: TNFα/5z7/SM-164-induced RDA in 786-O cells; assay type: cell-based; conditions: Nec-1s 10 μM; TNFα 10 ng/mL; SM-164 50 nM; 5z7 500 nM; n = 3
Procedure, shortened: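 VHL-deficient 786-O cells were treated with TNFα, 5z7 and SM-164, with or without Nec-1s, for different times. Viability was read by ATP-Glo luminescence, expressed as a percentage of untreated wells after subtracting the blank-well background.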

Egln1−/− MEFs = assay: TSZ- or TNFα/5z7-induced cell death, Egln1−/− MEFs; assay type: cell-based, mouse; conditions: induced by TSZ or by TNFα + 5z7 (200 nM); n = 3
Procedure, shortened: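 Knockout MEFs were given TNFα 10 ng/mL + SM164 50 nM + zVAD.fmk 20 μM, or TNFα 10 ng/mL + 5z7 200 nM, each ± RIPK1-inhibitor test compound. TSZ death was read by PI uptake: PI-positive and total cells counted by fluorescence microscopy. TNFα/5z7 viability was read by ATP-Glo luminescence, background-subtracted, as % of untreated wells. n = 3 biological samples, mean ± s.d., two-way ANOVA.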

Ripk1 P196A/P196A mice = assay: Nec-1s in Ripk1 P196A/P196A mice; assay type: in vivo, mouse; conditions: Nec-1s in drinking water, 7 d; n = 5-6
Jurkat cells = assay: hypoxia-induced cell death, Jurkat; assay type: cell-based; conditions: 1% O2, 48 h; propidium iodide uptake; n = 3
Procedure, shortened: as §1

[12] = system: RIPK1 proline hydroxylation (EGLN); assay: RIPK1 proline hydroxylation in cells, pan-hydroxylation antibody; assay type: cell-based, murine; conditions: MEFs with Flag-mRIPK1; CoCl2 400 μM, 16 h
Procedure, shortened: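 MEFs were transduced with a Flag-mouse RIPK1 expression vector for 24 h, then treated with CoCl2 (400 μM) for a further 16 h. Lysates were immunoprecipitated with anti-Flag and the complexes immunoblotted with an anti-pan-hydroxylation antibody. Three independent experiments were run.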

monocytes = conditions: cited from earlier work
cIAP1 = conditions: cited from earlier work

CC(=O)N(O)CCCCCNC(=O)CCC(=O)N(O)CCCCCNC(=O)CCC(=O)N(O)CCCCCN [DFO, deferoxamine]
pVHL interaction with RIPK1 [1]: markedly decreased pVHL interaction with RIPK1 in cells | hallmarks of RIPK1, RIPK3 and MLKL activation, inhibitor alone [2]: showed the hallmarks of RIPK1, RIPK3 and MLKL activation | concentration needed to activate RIPK1 and necroptosis [2]: Only high concentrations

Cc1nc(C(=O)NCC(=O)O)c(O)c2ccc(Oc3ccccc3)cc12 [FG-4592]
RIPK1 hydroxylation, RIPK1 activity and cell death, dose dependence [3]: led to a decrease in the hydroxylation of RIPK1 and corresponding increases in RIPK1 activity and cell death | liver damage, TUNEL^+ cells and p-RIPK1-S166 in liver (WT mice (liver); FG-4592 250 mg kg^−1 i.p., every 24 h for 2 d): caused substantial liver damage, with a large number of TUNEL^+ cells and increased p-RIPK1-S166 | RIPK1 activation or cell death in liver (WT mice (liver); FG-4592 25 or 50 mg kg^−1 i.p., n = 5): did not induce RIPK1 activation or cell death | RIPK1 activation and necroptosis (HT-29 cells [4]; relatively high concentration): activated RIPK1 and induced necroptosis | sensitization to TSZ-induced cell death (MEFs [5]): could sensitize cells to cell death induced by TSZ treatment | concentration needed to activate RIPK1 and necroptosis [2]: Only high concentrations | HIF pathway induction, RIPK1 activation and cell death [6]: can only induce the HIF pathway, without induction of RIPK1 activation and cell death | sensitization to hypoxia-induced cell death (MEFs [7]; 1% O2 with or without 200 μM FG-4592, n = 3): could sensitize cell death induced by hypoxia | RIPK1 activation and necroptosis (MEFs [7]; MEFs, relatively high concentration, up to 400 μM at indicated times, 48 h): activated RIPK1 and induced necroptosis | effect of Mlkl deletion on FG-4592-induced cell death (Mlkl knockout cells): deletion of Mlkl decreased cell death induced by FG-4592 treatment | RIPK1 Pro196 hydroxylation in vivo [8]: can also reduce the proline hydroxylation of RIPK1 at Pro196 in vivo

recombinant pVHL: purified recombinant von Hippel–Lindau protein
inhibition of RIPK1 kinase activity (mutant RIPK1-P195A): but not mutant RIPK1-P195A | inhibition of RIPK1 kinase activity (WT RIPK1): could dramatically inhibit induction of the kinase activity of WT RIPK1

KNGGTLYYMAPEHLNDVNAKP [synthetic RIPK1 peptide]
hydroxylation by recombinant EGLN1 (EGLN1): recombinant EGLN1 hydroxylated a synthetic RIPK1 peptide containing Pro195

CN1C(=O)NC(Cc2c[nH]c3c(Cl)cccc23)C1=O (centres unmarked) [Nec-1s, necrostatin-1s]
RIPK1 activation, cell death and inflammation in Vhl LKO mice (Vhl LKO mice (liver)): blocked RIPK1 activation, cell death and inflammation in Vhl hepatocyte-specific knockout mice | hypoxia-induced cell death with Nec-1s [9]: decreased | hypoxia-induced cell death with Nec-1s (THP-1 cells): decreased | hypoxia-induced necroptosis in Vhl-deleted MEFs with Nec-1s (Vhl knockout MEFs): could be decreased with the administration of Nec-1s | increased cell death and RIPK1 activation with Nec-1s (primary Ripk1 P196A MEFs): both the increased cell death and RIPK1 activation were inhibited | inhibition of p-RIPK1-S166 (WT and P195A RIPK1) [10]: effectively inhibited | hypoxia-induced cell death with Nec-1s (HT-29 cells [11]): decreased | hypoxia-induced cell death with Nec-1s (L929 cells): decreased | RDA induced by TNFα, 5z7 and SM-164 with Nec-1s (786-O cells): could be blocked by Nec-1s | cell death of Egln1−/− MEFs with Nec-1s (Egln1−/− MEFs): blocked the cell death of Egln1^−/− MEFs induced by either TSZ or a combination of TNFα and 5z7 | cell death and inflammation in Ripk1 P196A/P196A mice with Nec-1s (Ripk1 P196A/P196A mice): decreased cell death and inflammation in Ripk1^P196A/P196A mice | hypoxia-induced cell death with Nec-1s (Jurkat cells): decreased

COc1nccnc1NS(=O)(=O)c1ccc(NC(=O)/C=C/c2ccc([N+](=O)[O-])s2)cc1 [necrosulfonamide]
suppression of FG-4592-induced cell death (HT-29 cells [4]; 10 μM necrosulfonamide, 48 h, n = 3): can also suppress cell death induced by treatment with FG-4592 in HT-29 cells

[Cl][Co][Cl] [CoCl2, cobalt chloride]
RIPK1 proline hydroxylation (pan-hydroxylation antibody) [12]: could be blocked | hallmarks of RIPK1, RIPK3 and MLKL activation, inhibitor alone [2]: showed the hallmarks of RIPK1, RIPK3 and MLKL activation | concentration needed to activate RIPK1 and necroptosis [2]: Only high concentrations

COC(=O)CNC(=O)C(=O)OC [dimethyloxalylglycine]
RIPK1 activation and caspase-independent cell death (monocytes): induce RIPK1 activation and caspase-independent cell death in monocytes | cIAP1 expression (cIAP1): caused a decrease in cellular inhibitor of apoptosis protein-1 (cIAP1) expression
